These results are taken from ChEMBL document CHEMBL5653631, “A Potent and Selective ULK1 Inhibitor Suppresses Autophagy and Sensitizes Cancer Cells to Nutrient Stress” (iScience, 2018).

Assay [1] deals with G protein-coupled receptor kinase 5 (Homo sapiens) (UniProt P34947). Kind of assay: Inhibition of human recombinant GPRK5 at 15 nM in presence of ATP by radiometric assay relative to control.
The target in assay [2] is Interferon-induced, double-stranded RNA-activated protein kinase (Homo sapiens) (UniProt P19525). Kind of assay: Inhibition of human recombinant PKR at 15 nM in presence of ATP by radiometric assay relative to control.
Assay [3] has as its target Serine/threonine-protein kinase WNK3 (Homo sapiens) (UniProt Q9BYP7). In words: Inhibition of human recombinant Wnk3 at 15 nM in presence of ATP by radiometric assay relative to control.
The target of assay [4] is Tyrosine-protein kinase BTK (Homo sapiens) (UniProt Q06187). In words: Inhibition of human recombinant BTK at 15 nM related to control ULK1.
Chain of Tyrosine-protein kinase BTK (Homo sapiens) (Q06187 whole entry): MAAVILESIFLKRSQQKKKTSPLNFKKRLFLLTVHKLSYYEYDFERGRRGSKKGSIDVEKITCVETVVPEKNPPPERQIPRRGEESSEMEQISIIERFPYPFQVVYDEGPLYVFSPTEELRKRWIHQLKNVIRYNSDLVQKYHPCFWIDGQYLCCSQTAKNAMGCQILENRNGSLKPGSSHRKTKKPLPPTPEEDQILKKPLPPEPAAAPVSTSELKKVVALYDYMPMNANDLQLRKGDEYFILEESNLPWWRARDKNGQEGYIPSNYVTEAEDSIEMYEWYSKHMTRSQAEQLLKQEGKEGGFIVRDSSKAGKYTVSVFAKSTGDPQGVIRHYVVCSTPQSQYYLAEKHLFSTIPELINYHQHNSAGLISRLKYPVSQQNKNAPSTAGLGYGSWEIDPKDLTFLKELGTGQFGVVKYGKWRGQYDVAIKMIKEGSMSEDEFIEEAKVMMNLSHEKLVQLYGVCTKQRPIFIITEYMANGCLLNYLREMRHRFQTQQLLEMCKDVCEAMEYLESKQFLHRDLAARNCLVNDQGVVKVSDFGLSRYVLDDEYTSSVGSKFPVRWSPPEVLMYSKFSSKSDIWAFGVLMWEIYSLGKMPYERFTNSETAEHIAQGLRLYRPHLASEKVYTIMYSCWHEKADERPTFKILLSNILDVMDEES
The target of assay [5] is Calcium/calmodulin-dependent protein kinase kinase 1 (Homo sapiens) (UniProt Q8N5S9). In words: Inhibition of human recombinant CaMKK1 at 15 nM related to control ULK1.
Chain of Calcium/calmodulin-dependent protein kinase kinase 1 (Homo sapiens) (Q8N5S9 whole entry, looked up): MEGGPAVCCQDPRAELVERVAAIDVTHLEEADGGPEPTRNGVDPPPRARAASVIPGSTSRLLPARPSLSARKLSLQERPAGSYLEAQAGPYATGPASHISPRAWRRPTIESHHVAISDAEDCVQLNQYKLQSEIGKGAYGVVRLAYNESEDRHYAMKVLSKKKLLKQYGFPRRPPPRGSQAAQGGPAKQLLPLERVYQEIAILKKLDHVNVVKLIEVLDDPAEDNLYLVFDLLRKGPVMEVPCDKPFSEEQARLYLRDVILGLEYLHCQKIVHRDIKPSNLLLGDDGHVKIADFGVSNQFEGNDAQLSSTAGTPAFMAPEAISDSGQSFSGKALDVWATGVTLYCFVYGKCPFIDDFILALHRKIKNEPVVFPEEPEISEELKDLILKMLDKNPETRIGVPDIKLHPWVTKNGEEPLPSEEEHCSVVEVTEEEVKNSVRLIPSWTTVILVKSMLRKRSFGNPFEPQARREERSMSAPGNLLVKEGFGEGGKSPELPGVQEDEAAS
For assay [6], the target named is Receptor tyrosine-protein kinase erbB-2 (Homo sapiens) (UniProt P04626). In words: Inhibition of human recombinant ErbB2 at 15 nM related to control ULK1.
Assay [7] has as its target Insulin receptor (Homo sapiens) (UniProt P06213). Kind of assay: Inhibition of human recombinant INSR at 15 nM related to control ULK1.
Assay [8] concerns the target T1, NUAK family SNF1-like kinase 2 (Homo sapiens) (UniProt Q9H093).
T1 sequence (whole entry): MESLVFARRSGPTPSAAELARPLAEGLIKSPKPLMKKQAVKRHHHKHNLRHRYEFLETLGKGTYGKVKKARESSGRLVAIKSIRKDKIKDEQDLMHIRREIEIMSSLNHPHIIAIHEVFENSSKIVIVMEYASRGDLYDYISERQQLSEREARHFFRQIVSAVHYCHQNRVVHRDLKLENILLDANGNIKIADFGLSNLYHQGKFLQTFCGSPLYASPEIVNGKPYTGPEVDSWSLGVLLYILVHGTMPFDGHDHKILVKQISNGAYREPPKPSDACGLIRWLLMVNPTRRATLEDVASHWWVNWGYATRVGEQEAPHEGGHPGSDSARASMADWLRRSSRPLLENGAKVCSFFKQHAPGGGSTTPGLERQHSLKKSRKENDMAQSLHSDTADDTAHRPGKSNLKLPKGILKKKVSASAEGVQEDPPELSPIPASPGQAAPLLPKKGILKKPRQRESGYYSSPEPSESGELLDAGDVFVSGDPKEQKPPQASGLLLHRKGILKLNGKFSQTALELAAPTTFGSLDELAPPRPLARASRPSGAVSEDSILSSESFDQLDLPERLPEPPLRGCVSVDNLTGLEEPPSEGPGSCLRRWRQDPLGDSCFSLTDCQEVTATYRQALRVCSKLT
Kind of assay: Inhibition of human recombinant NuaK2 at 15 nM related to control ULK1.

In assay [9] the target is Serine-protein kinase ATM (Homo sapiens) (UniProt Q13315). In words: Inhibition of human recombinant ATM at 40 nM in presence of ATP by radiometric assay relative to control. Summed up:
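Panel of 327 recombinant human kinases, each assayed in vitro by radiometric activity assay in duplicate at a single inhibitor concentration per compound, chosen with reference to its ULK1 inhibition. Activity remaining was expressed as percent of vehicle control, and percent inhibition was calculated as 100 minus percent activity remaining.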

In assay [10] the target is T2, Testis-specific serine/threonine-protein kinase 3 (Homo sapiens) (UniProt Q96PN8).
T2 sequence (whole entry): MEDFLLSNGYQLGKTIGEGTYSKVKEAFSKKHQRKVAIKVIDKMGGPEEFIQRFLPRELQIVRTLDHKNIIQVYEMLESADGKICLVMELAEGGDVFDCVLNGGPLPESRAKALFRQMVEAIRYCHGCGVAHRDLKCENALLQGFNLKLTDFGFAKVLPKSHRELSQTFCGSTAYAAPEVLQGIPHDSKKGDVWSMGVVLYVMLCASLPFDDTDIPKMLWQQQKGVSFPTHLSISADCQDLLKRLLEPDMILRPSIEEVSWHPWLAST
In words: Inhibition of human recombinant TSSK3 at 40 nM related to control ULK1.

The next assay relates to U2OS. In words: cells. The following applies: Homo sapiens.
Assay [11] concerns the target T3, MAP/microtubule affinity-regulating kinase 4 (Homo sapiens) (UniProt Q96L34).
T3 sequence (whole entry): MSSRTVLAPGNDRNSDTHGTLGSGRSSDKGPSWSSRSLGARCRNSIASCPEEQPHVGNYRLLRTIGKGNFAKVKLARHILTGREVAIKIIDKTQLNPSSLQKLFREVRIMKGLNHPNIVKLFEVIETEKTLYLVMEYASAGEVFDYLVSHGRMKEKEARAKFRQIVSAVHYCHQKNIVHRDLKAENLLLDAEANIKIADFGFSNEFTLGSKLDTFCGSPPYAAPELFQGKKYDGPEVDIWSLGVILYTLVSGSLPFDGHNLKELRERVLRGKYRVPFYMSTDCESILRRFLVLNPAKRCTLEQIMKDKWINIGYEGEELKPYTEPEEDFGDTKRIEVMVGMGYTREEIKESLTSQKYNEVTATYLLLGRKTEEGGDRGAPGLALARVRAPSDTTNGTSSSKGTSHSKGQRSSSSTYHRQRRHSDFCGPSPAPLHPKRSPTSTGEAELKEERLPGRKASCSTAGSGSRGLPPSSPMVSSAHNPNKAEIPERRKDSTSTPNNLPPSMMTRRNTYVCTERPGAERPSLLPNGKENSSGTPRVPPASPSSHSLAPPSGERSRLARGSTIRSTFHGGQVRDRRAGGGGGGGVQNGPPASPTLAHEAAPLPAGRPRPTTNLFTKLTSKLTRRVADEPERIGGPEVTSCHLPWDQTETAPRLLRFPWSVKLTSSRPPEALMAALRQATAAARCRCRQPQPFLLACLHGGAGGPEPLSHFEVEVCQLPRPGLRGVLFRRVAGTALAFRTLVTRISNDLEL
Kind of assay: Inhibition of human recombinant MARK4 at 500 nM in presence of ATP by radiometric assay relative to control.

Assay [12] deals with Fibroblast growth factor receptor 2 (Homo sapiens) (UniProt P21802). Kind of assay: Inhibition of human recombinant FGFR2 at 500 nM related to control ULK1.
Assay [13] has as its target Serine/threonine-protein kinase Nek4 (Homo sapiens) (UniProt P51957). Kind of assay: Inhibition of human recombinant NEK4 at 500 nM related to control ULK1.

Molecules are shown by their SMILES.

Chain of Serine/threonine-protein kinase Nek4 (Homo sapiens) (P51957 whole entry, looked up): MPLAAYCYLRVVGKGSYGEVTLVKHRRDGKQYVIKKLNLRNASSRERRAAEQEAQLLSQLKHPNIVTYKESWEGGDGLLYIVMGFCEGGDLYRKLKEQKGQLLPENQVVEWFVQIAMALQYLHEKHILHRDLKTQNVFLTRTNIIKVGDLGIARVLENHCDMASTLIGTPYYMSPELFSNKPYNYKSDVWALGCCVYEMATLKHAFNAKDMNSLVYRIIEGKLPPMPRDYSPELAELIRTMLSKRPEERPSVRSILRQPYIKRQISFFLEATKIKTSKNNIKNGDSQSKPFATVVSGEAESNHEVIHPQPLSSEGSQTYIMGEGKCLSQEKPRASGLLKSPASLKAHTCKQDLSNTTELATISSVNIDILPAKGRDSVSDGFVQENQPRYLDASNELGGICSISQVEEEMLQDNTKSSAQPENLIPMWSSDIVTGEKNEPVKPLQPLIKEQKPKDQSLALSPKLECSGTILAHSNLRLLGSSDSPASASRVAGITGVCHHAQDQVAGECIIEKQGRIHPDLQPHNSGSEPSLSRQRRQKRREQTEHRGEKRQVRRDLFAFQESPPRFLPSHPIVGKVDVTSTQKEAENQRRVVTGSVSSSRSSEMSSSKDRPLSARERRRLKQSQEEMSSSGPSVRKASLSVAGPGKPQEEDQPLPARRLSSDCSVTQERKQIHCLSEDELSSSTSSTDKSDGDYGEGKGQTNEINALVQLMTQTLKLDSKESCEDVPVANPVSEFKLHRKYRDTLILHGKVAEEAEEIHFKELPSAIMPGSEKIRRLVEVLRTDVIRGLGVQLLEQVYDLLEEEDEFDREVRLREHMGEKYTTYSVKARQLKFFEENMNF
Chain of Serine-protein kinase ATM (Homo sapiens) (Q13315 whole entry): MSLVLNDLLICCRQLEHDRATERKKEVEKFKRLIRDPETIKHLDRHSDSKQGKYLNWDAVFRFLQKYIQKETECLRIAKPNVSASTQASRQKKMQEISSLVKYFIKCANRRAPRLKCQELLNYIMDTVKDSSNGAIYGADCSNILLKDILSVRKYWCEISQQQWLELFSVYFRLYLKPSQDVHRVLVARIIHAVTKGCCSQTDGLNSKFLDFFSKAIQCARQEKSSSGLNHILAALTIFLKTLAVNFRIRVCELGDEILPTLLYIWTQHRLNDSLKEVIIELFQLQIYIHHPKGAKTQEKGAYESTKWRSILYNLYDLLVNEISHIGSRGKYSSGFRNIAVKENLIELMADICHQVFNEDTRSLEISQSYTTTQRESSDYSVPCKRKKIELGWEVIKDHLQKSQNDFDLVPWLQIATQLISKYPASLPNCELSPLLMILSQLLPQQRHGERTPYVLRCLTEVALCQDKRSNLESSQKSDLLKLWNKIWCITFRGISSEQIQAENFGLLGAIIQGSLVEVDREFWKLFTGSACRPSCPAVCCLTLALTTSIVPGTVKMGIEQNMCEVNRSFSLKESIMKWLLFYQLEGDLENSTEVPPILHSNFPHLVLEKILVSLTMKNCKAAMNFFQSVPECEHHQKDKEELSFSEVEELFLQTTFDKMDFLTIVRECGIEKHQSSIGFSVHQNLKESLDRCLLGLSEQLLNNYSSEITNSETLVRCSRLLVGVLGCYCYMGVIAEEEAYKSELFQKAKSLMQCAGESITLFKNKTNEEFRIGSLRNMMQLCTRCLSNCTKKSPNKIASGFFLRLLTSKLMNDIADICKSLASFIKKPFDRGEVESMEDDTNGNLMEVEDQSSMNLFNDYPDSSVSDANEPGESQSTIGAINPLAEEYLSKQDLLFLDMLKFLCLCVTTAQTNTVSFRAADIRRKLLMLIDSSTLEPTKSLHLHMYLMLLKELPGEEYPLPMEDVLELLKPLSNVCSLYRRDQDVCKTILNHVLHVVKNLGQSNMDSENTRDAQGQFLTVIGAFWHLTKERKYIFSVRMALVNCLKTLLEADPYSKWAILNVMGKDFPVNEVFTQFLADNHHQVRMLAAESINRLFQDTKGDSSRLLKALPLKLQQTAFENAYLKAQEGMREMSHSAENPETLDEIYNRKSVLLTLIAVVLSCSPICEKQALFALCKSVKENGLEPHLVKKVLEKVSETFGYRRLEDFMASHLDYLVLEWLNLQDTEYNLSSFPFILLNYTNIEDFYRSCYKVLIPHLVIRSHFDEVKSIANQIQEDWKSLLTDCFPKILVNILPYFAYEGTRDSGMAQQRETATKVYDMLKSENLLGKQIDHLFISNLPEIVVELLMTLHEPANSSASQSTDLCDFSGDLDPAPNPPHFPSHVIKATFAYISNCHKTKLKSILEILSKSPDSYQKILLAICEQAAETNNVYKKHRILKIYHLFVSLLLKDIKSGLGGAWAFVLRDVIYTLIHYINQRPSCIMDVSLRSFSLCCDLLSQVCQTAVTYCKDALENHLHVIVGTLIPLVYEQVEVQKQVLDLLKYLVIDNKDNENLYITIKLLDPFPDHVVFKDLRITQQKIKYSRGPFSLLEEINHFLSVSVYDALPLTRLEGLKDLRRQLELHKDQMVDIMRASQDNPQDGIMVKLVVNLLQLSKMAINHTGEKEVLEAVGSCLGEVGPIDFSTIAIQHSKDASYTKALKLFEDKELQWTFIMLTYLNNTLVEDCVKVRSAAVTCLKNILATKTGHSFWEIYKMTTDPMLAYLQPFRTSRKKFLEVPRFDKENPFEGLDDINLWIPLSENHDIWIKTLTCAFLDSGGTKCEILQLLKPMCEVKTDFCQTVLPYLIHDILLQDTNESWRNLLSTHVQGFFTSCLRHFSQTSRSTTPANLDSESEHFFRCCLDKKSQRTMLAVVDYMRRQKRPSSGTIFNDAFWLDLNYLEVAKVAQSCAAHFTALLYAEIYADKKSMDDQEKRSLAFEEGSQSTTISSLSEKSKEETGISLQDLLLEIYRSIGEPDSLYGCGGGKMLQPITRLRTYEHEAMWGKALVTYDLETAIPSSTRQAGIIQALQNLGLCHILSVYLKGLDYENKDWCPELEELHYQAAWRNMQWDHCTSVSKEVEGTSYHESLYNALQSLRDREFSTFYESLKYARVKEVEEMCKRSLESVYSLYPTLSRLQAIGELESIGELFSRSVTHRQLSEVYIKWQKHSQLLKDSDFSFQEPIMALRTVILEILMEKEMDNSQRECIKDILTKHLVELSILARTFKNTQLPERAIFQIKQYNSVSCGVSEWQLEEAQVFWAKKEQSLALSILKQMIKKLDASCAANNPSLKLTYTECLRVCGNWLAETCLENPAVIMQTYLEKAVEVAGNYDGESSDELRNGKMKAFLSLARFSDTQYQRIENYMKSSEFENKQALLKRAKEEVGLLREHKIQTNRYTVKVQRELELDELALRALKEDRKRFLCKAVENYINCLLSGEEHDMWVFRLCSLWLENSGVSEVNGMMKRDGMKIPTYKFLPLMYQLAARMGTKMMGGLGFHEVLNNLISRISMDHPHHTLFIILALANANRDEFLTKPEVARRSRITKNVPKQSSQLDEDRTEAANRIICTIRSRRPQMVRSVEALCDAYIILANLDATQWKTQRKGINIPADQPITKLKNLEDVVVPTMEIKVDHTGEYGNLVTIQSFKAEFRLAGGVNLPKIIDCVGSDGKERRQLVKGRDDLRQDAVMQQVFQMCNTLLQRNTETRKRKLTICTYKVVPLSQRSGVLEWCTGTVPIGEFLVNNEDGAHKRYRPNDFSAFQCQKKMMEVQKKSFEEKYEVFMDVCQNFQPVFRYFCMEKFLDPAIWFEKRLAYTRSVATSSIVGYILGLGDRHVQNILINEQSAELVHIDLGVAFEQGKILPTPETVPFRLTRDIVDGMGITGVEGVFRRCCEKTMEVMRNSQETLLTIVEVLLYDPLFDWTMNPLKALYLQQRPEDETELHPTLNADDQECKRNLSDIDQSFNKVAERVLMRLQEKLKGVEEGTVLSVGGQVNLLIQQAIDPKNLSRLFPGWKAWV

Broadly, the inhibition is the drop in the measured response relative to a control, in per cent. In the case of `CC(C)[C@H](NC(=O)c1cc(-c2cnn3cc(-c4ccc(OCCN5CCCCC5)cc4)cnc23)cs1)C(F)(F)F`, the values for the inhibition in [1], in assay [2] and in assay [3] were 0%, 2% and 0%, respectively. Also, the fold change (FC) in [4] is 0; in [5], 0; in assay [6] it was 0; in assay [7], 0; in assay [8], 0.2.
Usually EC50 stands for the concentration needed to bring the measured effect to its halfway point. A high value points to weaker potency. Turning to `O=C(N[C@@H](C1CC1)C(F)(F)F)c1cc(-c2cnn3cc(-c4ccc(F)cc4)cnc23)cs1`, the inhibition in assay [9] was determined as 5%. Also, the fold change (FC) in assay [10] turned out to be 0. The molecule also registered a concentration giving a half-maximal response (EC50) in the assay on U2OS of 700 nM.
In the case of `CNC(=O)c1ccccc1Oc1nc(Nc2cc(OC)c(OC)c(OC)c2)ncc1Br`, the inhibition in assay [11] amounted to 58%. Besides, the values for the fold change (FC) in assay [12] and in assay [13] were 0.28 and 0.31, respectively.
